Screening data as filed in PubChem BioAssay.
Many of the other results were omitted from the sample, so hits are more common in it than they were.
DTT redox prof = compounds producing H2O2 with reducing agent – biochemical, NIH compound library profiling, artefact control for MLSCN library redox annotation, primary screen; AID 878; DTT-dependent redox cycling H2O2, phenol red/HRP absorbance; 100% = 100 µM peroxide control, 0% = buffer; activation, % at 10 µM; 200,000 compounds, 0.03% hits;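 active = activation of at least 50% relative to the plate's high and low controls in the primary single-dose screen; inactive = activation below 50%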;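 also: compound incubated with DTT at 0.8 mM final as the reducing agent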
T cruzi repl = blocks replication of Trypanosoma cruzi. inhibition, % (test concentration not listed). T. cruzi beta-gal in NIH3T3, luminescence, 90 h. 300,000 compounds, 1.4% hits;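 active = mean inhibition across valid replicates above about 55%, limit read from the data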;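 also: signal also drops with host cell toxicity which is not excluded here; higher percent means less beta-gal luminescence so fewer parasites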
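assay system = mouse NIH/3T3 fibroblasts infected with β-gal-expressing T. cruzi Tulahuen C4 | input = 5,000 NIH/3T3 host cells per well | buffer or medium = DMEM plus 2% FBS | timing = 3 h host attachment, then at least 90 h co-culture | measured by = GalScreen luminescence, 60 min | evaluation = luminescence reflecting intracellular parasite burden, expressed as percent inhibition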
Lmaj promast = Leishmania major promastigote growth inhibition; Leishmania major promastigotes, resazurin fluorescence viability; inhibition, % at 10 µM; 200,000 compounds, 9% hits; in the data active = inhibition above about 50%;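 also: promastigotes grown with compound for 44 hours at 28 °C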
Lipid droplet = modulators of hepatic lipid droplet formation; AML12 mouse hepatocytes, oleate lipid droplets, BODIPY imaging; inhibition, % at 6.5 µM; 240,000 compounds, 0.4% hits; AID 1656;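 active = lipid droplet intensity inhibited by at least 50%, with more than 500 cells counted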
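Test system: AML12 mouse liver cells; schedule: overnight exposure; technique: high-content imaging of BODIPY-stained droplets and DAPI nuclei; read-out: % inhibition of corrected integrated BODIPY droplet signal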
MPTP block = inhibitors of mitochondrial permeability transition pore; inhibition, % at 10 µM; AID 602449; 360,000 compounds, 1.4% hits; isolated mouse mitochondria, Ca2+ swelling absorbance, 30 min;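 active = inhibition of 50% or more, scaled per plate between neutral and stimulator controls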
Of the large screens only hits and unclear results are named; the others gave an inactive call.

COc1c(C)cc(C(=O)C2CCCN(Cc3cnc(C)s3)C2)cc1C (stereo not given)	Lmaj promast 70.2
CC(C#N)CCC#N (stereo not given)	none (no result: DTT redox prof, T cruzi repl, Lmaj promast, Lipid droplet)
COc1ccccc1CN1CCCC(C(=O)c2ccccc2OC)C1 (stereo not given)	none (no result: DTT redox prof, Lmaj promast)
Clc1ccc(CO/N=C(\Cn2ccnc2)c2ccc(Cl)cc2Cl)c(Cl)c1	T cruzi repl 67.8 (no result: DTT redox prof, Lmaj promast, Lipid droplet, MPTP block)
COc1ccc(N/N=C/c2c(O)n(-c3ccc(C)c(C)c3)c(=O)[nH]c2=O)cc1	Lmaj promast 87.7
Cc1oc(-c2ccccc2)nc1CN1C(=O)CN=C(c2ccccc2)c2ccccc21	none
COc1cc(O)c(C(=O)O)c(-c2cc(O)c(O)cc2C)c1	none (no result: DTT redox prof, Lmaj promast)
Cc1cccc(OCC(=O)N2CCN(Cc3cccnc3)CC2)c1	none
O=P(Nc1ccccc1)(Nc1ccccc1)Oc1cccc(Cl)c1	none (no result: Lipid droplet)
C=CCN1C(=O)/C(=C/c2cc(C)n(-c3cccnc3)c2C)C(=O)NC1=S	Lmaj promast 99.3
CCCCN1C(=O)/C(=C/c2ccc(N3CCCCCC3)cc2)C(=O)NC1=S	Lmaj promast 59.4 (no result: MPTP block)
Cc1[nH]c2ccccc2c1C(=O)CN1CC=C(c2ccccc2)CC1	T cruzi repl 96.6
COc1ccc(N/N=C/c2c(O)n(-c3cccc(C)c3)c(=O)[nH]c2=O)cc1	Lmaj promast 94.0
O=C(c1ccc(-c2ccccc2)cc1)C1CCCN(Cc2ccn[nH]2)C1 (stereo not given)	Lmaj promast 98.5
CCC(C)N1C(=O)/C(=C\c2cc3c4c(c2)CCCN4CCC3)C(=O)NC1=S (stereo not given)	Lmaj promast 97.5
CSc1ccc(CN2CCN(Cc3ccccc3Cl)CC2)cc1	Lmaj promast 82.3
CNc1cc(Cl)c2nonc2c1[N+](=O)[O-]	Lmaj promast 74.5
CC(C)(C)c1ccc(C(=O)C2CCCN(Cc3ccon3)C2)cc1 (stereo not given)	Lmaj promast 80.1
Cc1cc([N+](=O)[O-])c(Cl)cc1NC(=O)C(C)C	Lmaj promast 58.1
CCN(c1ccc(C(O)(C(=O)OC)C(F)(F)F)cc1)S(=O)(=O)c1ccc(C)cc1 (stereo not given)	Lmaj promast 89.0
O=C1NC(=O)C(CCc2ccncc2)(Cc2cccc(Cl)c2Cl)C(=O)N1c1ccc(Br)cc1 (stereo not given)	Lmaj promast 91.9
COc1ccccc1NC1(C#N)CCCCC1	none
COc1cccc(C(=O)C2CCCN(Cc3ccccn3)C2)c1 (stereo not given)	none
O=C(c1cn(Cc2ccccc2F)c2ncccc12)C(F)(F)F	none (no result: DTT redox prof, Lmaj promast, Lipid droplet)
CCn1c(O)c(C=Nc2ccc(S(N)(=O)=O)cc2)c(=O)n(CC)c1=S	none
CCn1c(O)c(C=Nc2ccc(S(N)(=O)=O)cc2)c(=O)[nH]c1=S	Lmaj promast 56.4
Cc1ccc(C(=O)N[C@@H](C)CN2C3=NC[C@H](Cc4ccccc4)N3C[C@H]2Cc2ccc(O)cc2)cc1Br	none (no result: DTT redox prof, Lmaj promast, MPTP block)
N=c1sccn1Cc1ccc(Cl)cc1Cl	Lmaj promast 65.7
O=C1NC(=O)C(Nc2ccc(Cl)c(Cl)c2)C(=O)N1	none (no result: DTT redox prof, T cruzi repl, Lmaj promast, Lipid droplet)
CCN(CC)S(=O)(=O)N1CCC(C(=O)N2CCC3(CC2)OCCO3)CC1	none
Cc1ccc(CN2Cc3ccc(Br)cc3-n3nncc3C2)cc1	none (no result: DTT redox prof, T cruzi repl, Lmaj promast, Lipid droplet)
CCc1ccc(OCC(=O)N2CCN(Cc3ccc4c(c3)OCO4)CC2)cc1	Lmaj promast 83.3
CCCCn1c(O)c(C(C)=NC(Cc2c[nH]c3ccccc23)C(=O)OC)c(=O)[nH]c1=O (stereo not given)	Lmaj promast 99.2
COC(=O)C1=C(c2cccc(OC)c2OC)C[C@@H]2CC[C@H]1N2C(=O)NC(C)C	none (no result: DTT redox prof, Lmaj promast, Lipid droplet)
Cc1ncc(CN2CCCC(C(=O)c3cccc(OC(C)C)c3)C2)s1 (stereo not given)	Lmaj promast 89.4
CSc1ccc(C(=O)C2CCCN(Cc3cccnc3)C2)cc1 (stereo not given)	Lmaj promast 85.1
COc1c(C)cc(C(=O)C2CCCN(Cc3ccccn3)C2)cc1C (stereo not given)	Lmaj promast 99.9
COc1ccc(F)cc1C(=O)C1CCCN(Cc2cnc(C)s2)C1 (stereo not given)	none
N#Cc1ccc(NC(=O)CN2CCCCCC2)cc1Cl	none (no result: DTT redox prof, Lmaj promast)
COC(=O)C(O)(c1ccc(N(C)C)cc1)C(F)(F)F (stereo not given)	none
COc1ccc(/C=C/C2=CCN(C)CC2)cc1	none
